According to paper PMC10092581 (Chemistry (Weinheim an Der Bergstrasse, Germany), 2022):
Where two headings read alike, the source gives them in different places.

Columns and labels:
[1] = tested on: A2780 ovarian adenocarcinoma cells; assay: MTT cross-resistance, sensitive ovarian cells; type: cell-based; conditions: Homo sapiens, A2780, 72 h, read-out: IC50 (μM)±SD A2780
Summary of the method: (§1)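 A2780 and A2780 ADR cells were grown in RPMI-1640 with 10% FCS, antibiotics and 2 mM glutamine at 37 °C, 5% CO2. Cells (3–8×10^3/well) were given compound after 24 h and exposed 72 h in triplicate, with DMSO at 0.5% final. MTT was added for 5 h, followed by SDS/0.01 M HCl overnight, then A570 as % of untreated control. IC50 came from a 4-PL fit over ≥4 experiments; RF = IC50 A2780 ADR/IC50 A2780.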

[2] = tested on: LoVo MDR colon cancer cells; assay: MTT cross-resistance, multi-drug resistant cells; type: cell-based, human
Summary of the method: (§2)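 LoVo, LoVo MDR and LoVo-OXP cells were grown in F-12 HAM'S with 10% FCS, antibiotics and 2 mM glutamine at 37 °C, 5% CO2. LoVo-OXP had been selected over 17 months in increasing oxaliplatin. Cells (3–8×10^3/well) were exposed 72 h in triplicate, with DMSO at 0.5% final. MTT was added for 5 h, followed by SDS/0.01 M HCl overnight, then A570. IC50 came from a 4-PL fit over ≥4 experiments; RF = IC50 resistant/IC50 LoVo.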

[3] = tested on: A2780 ADR ovarian cancer cells; assay: MTT cross-resistance, multi-drug resistant ovarian cells; type: cell-based, human
Summary of the method: as §1

LoVo colon cancer cells = assay: MTT cross-resistance, sensitive colon cells; type: cell-based, human; conditions: 72 h, read-out: IC50 (μM)±SD LoVo
Summary of the method: as §2

[4] = tested on: LoVo‐OXP colon cancer cells; assay: MTT cross-resistance, oxaliplatin-resistant cells; type: cell-based, human
Summary of the method: as §2

[5] = tested on: LoVo‐OXP colon cancer cells; conditions: as previously reported; cited from earlier work
[6] = tested on: 2008 ovarian cancer cells; assay: MTT cytotoxicity, 72 h; type: cell-based, human; conditions: read-out: IC50 (μM)±SD 2008, MTT test
Summary of the method: (§3)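 The 2008 and H157 cells were kept in RPMI-1640, and A375 cells in DMEM, each with 10% FCS, antibiotics and 2 mM glutamine, at 37 °C, 5% CO2. Cells (3–8×10^3/well) were exposed 72 h in triplicate, with DMSO at 0.5% final. MTT was added for 5 h, followed by SDS/0.01 M HCl overnight, then A570 relative to untreated wells. IC50 came from a 4-PL fit, means of ≥4 independent experiments.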

H157 cells [7] = assay: Apoptosis induction; type: cell-based, human; conditions: 48 h, IC50 doses
[8] = tested on: HCT‐15 colon cancer cells; assay: MTT cytotoxicity, 72 h; type: cell-based, human; conditions: read-out: IC50 (μM)±SD HCT‐15, MTT test
A375 melanoma cells = assay: MTT cytotoxicity, 72 h; type: cell-based, human; conditions: read-out: IC50 (μM)±SD A375, MTT test
Summary of the method: as §3

[9] = tested on: PSN‐1 pancreatic cancer cells; assay: MTT cytotoxicity, 72 h; type: cell-based, human; conditions: read-out: IC50 (μM)±SD PSN‐1, MTT test
H157 cells [10] = assay: Transmission electron microscopy; type: cell-based, human; conditions: 24 h, IC50 concentrations
Summary of the method: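 About 10^6 H157 cells were treated 24 h after seeding and incubated a further 24 h; untreated and auranofin-treated cells served as references. Cells were fixed in 1.5% glutaraldehyde in 0.2 M sodium cacodylate pH 7.4, post-fixed in 1% OsO4 and embedded in epoxy. Sections were 1 μm (toluidine blue) or 90 nm (uranyl acetate/lead citrate), imaged at 75 kV.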

[11] = tested on: A431 cervical carcinoma cells; assay: MTT cytotoxicity, 72 h; type: cell-based, human; conditions: read-out: IC50 (μM)±SD A431, MTT test
[12] = tested on: MCF‐7 breast cancer cells; assay: MTT cytotoxicity, 72 h; type: cell-based, human; conditions: read-out: IC50 (μM)±SD MCF‐7, MTT test
[13] = tested on: H157 lung carcinoma cells; assay: MTT cytotoxicity, 72 h; type: cell-based, human; conditions: read-out: IC50 (μM)±SD H157, MTT test
Summary of the method: as §3

[14] = tested on: A2780 ovarian cancer cell spheroids; assay: 3D spheroid cytotoxicity, acid phosphatase; type: cell-based, human; conditions: read-out: IC50 (μM)±SD A2780 spheroids; 3D spheroids, 72 h, APH assay
Summary of the method: (§4)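 H157 or A2780 cells were seeded at 2.5×10^3 cells/well in round-bottom non-treated plates. The medium was phenol red-free RPMI-1640 with 10% FCS plus 20% methyl cellulose stock solution. Spheroids were exposed 72 h to increasing concentrations, with the compound added from DMSO to a final 0.5%. Viability was read by a modified acid phosphatase assay, and IC50 was fitted by a 4-parameter logistic model.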

[15] = tested on: H157 lung cancer cell spheroids; assay: 3D spheroid cytotoxicity, acid phosphatase; type: cell-based, human; conditions: read-out: IC50 (μM)±SD H157 spheroids; 3D spheroids, 72 h, APH assay
Summary of the method: as §4

[16] = RF=IC50 resistant cells/IC50 sensitive cells

SMILES: COc1cccc2c1C(=O)c1c(O)c3c(c(O)c1C2=O)C[C@@](O)(C(=O)CO)C[C@@H]3O[C@H]1C[C@H](N)[C@H](O)[C@H](C)O1 [Doxorubicin]
- IC50 [1]: 0.01 ± 0.001 µM
- IC50 ([2]; Homo sapiens, LoVo, 72 h, read-out: IC50 (μM)±SD LoVo MDR): 19.2 ± 2.3 µM
- RF (LoVo MDR/LoVo) [2, 16]: 17.5 –
- IC50 ([3]; Homo sapiens, A2780 ADR, 72 h, read-out: IC50 (μM)±SD A2780 ADR): 0.16 ± 0.03 µM
- RF (A2780 ADR/A2780) [3, 16]: 16.0 –
- IC50 (LoVo colon cancer cells; Homo sapiens, LoVo): 1.1 ± 0.2 µM

SMILES: O=C(O)C(=O)O.[NH-][C@@H]1CCCC[C@H]1[NH-].[Pt+2] [oxaliplatin]
- RF (LoVo‐OXP/LoVo) [4, 16]: ND 13.0
- IC50 ([4]; read-out: IC50 (μM)±SD LoVo‐OXP, 72 h, MTT test): 14.3 µM
- IC50 (LoVo colon cancer cells; MTT test): 1.1 ± 0.6 µM
- resistance of LoVo OXP cells vs parental cells [5]: about 13 fold

SMILES: CC(=O)OC[C@H]1O[C@@H]([S-])[C@H](OC(C)=O)[C@@H](OC(C)=O)[C@@H]1OC(C)=O.CCP(CC)CC.[Au+] [Auranofin, 2,3,4,6‐tetra‐o‐acetyl‐ L‐thio‐β‐D‐glyco‐pyranosato ‐S‐(triethyl‐phosphine) gold(I)]
- IC50 [6]: 1 ± 0.2 µM
- apoptosis, cellular morphological changes (Hoechst 33258) (H157 cells [7]): brightly stained nuclei and morphological features typical of cells undergoing apoptosis
- IC50 [8]: 0.1 ± 0.02 µM
- IC50 (A375 melanoma cells): 2.3 ± 1 µM
- IC50 [9]: 1 ± 0.4 µM
- mitochondrial morphology (TEM) (H157 cells [10]): dramatic swelling of the mitochondria
- IC50 [11]: 2 ± 0.8 µM
- IC50 [12]: 0.9 ± 0.3 µM
- IC50 [13]: 1.6 ± 0.3 µM

SMILES: N.N.[Cl][Pt][Cl] [Cisplatin]
- IC50 [6]: 2.2 ± 1.3 µM
- IC50 [8]: 11.3 ± 1.5 µM
- IC50 (A375 melanoma cells): 3.1 ± 0.4 µM
- IC50 [9]: 12.1 ± 2.9 µM
- IC50 [14]: 74.2 ± 8.9 µM
- IC50 [15]: 52.5 ± 1.3 µM
- IC50 [11]: 1.4 ± 0.3 µM
- IC50 [12]: 8.8 ± 1 µM
- IC50 [13]: 5.9 ± 1.1 µM
